Assay results: ChEMBL document CHEMBL1129731, “The chemistry of pseudomonic acid. 17. Dual-action C-1 oxazole derivatives of pseudomonic acid having an extended spectrum of antibacterial activity” (J Med Chem, 1996)
Values after ≈ are worked out from the molar mass of the structure shown.

Columns and labels:
[1] = test system: Bacteroides fragilis; assay: compound was tested for antibacterial activity Bacteroides fragilis NCTC 10581.; assay type: functional
[2] = test system: Streptococcus pyogenes; assay: compound was tested for antibacterial activity against Streptococcus pyogenes CN10.; assay type: functional
Summary of the method: (§1)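 Broth microdilution in Mueller–Hinton broth supplemented (final) with 5% heat-inactivated horse serum, 0.02 mg/mL hematin and 0.08 mg/mL NAD; inoculum 5 × 10^5 cfu/mL from overnight broth cultures; 37 °C for 18 h; MIC (µg/mL) read as lowest concentration inhibiting growth.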

[3] = test system: Proteus mirabilis; assay: compound was tested for antibacterial activity against Pr. mirabilis C889.; assay type: functional
Summary of the method: (§2)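 Broth microdilution in Mueller–Hinton broth; overnight broth cultures added to final 5 × 10^5 cfu/mL; incubated 37 °C, 18 h. MIC (µg/mL) taken as lowest concentration inhibiting growth.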

[4] = test system: Moraxella catarrhalis; assay: compound was tested for antibacterial activity against Moraxella catarrhalis 1502.; assay type: functional; summary of the method: as §1
[5] = target: T1, Isoleucine--tRNA ligase (Staphylococcus aureus, UniProt P41972); assay: Inhibitory activity against isoleucyl-tRNA synthetase (IRS) of Staphylococcus aureus; assay type: functional
T1 sequence (P41972 whole entry): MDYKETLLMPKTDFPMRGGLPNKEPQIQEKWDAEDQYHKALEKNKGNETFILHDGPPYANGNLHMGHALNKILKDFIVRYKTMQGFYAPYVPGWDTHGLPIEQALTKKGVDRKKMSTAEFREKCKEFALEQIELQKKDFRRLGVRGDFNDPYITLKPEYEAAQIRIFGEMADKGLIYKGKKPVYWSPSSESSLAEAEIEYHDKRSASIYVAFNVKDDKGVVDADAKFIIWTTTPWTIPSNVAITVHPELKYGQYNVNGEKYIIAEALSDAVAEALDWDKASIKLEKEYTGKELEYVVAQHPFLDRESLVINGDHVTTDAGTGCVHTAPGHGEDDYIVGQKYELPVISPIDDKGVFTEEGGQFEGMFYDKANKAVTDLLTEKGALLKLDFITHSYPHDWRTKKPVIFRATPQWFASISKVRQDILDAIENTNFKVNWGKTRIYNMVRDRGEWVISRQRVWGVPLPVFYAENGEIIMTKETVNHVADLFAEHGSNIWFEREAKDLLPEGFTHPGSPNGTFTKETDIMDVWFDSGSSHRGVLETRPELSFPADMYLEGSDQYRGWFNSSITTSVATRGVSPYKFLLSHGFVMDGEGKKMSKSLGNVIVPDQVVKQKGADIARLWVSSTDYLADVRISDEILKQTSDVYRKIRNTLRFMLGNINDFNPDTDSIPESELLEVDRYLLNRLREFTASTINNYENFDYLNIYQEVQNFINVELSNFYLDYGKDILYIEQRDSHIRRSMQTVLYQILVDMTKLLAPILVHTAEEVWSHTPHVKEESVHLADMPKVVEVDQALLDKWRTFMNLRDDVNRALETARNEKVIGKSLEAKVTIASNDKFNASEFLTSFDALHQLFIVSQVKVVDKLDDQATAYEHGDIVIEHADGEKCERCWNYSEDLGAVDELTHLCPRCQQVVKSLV

[6] = test system: Staphylococcus aureus; assay: compound was tested for antibacterial activity against Staphylococcus aureus F 89.; assay type: functional; summary of the method: as §2
[7] = test system: Enterobacter cloacae; assay: compound was tested for antibacterial activity against Ent. cloacae N1.; assay type: functional
[8] = test system: Pseudomonas aeruginosa; assay: compound was tested for antibacterial activity against Pseudomonas aeruginosa K799 wt.; assay type: functional; summary of the method: as §2
[9] = test system: Klebsiella pneumoniae; assay: compound was tested for antibacterial activity against Klebsiella pneumoniae E70.; assay type: functional; summary of the method: as §2
[10] = test system: Staphylococcus aureus; assay: compound was tested for antibacterial activity against Staphylococcus aureus NCTC 6571.; assay type: functional; summary of the method: as §2
[11] = test system: Escherichia coli; assay: compound was tested for antibacterial activity against Escherichia coli DC2.; assay type: functional; summary of the method: as §2
[12] = test system: Streptococcus pneumoniae; assay: compound was tested for antibacterial activity against Strep. pneumoniae 1761.; assay type: functional; summary of the method: as §1
[13] = test system: Enterococcus faecalis; assay: compound was tested for antibacterial activity against Ent. faecalis I; assay type: functional; summary of the method: as §2
[14] = test system: Escherichia coli; assay: compound was tested for antibacterial activity against Escherichia coli DC0.; assay type: functional
[15] = test system: Staphylococcus epidermidis; assay: compound was tested for antibacterial activity aagainst Staphylococcus epidermidis PHLN 20.; assay type: functional; summary of the method: as §2
[16] = test system: Haemophilus influenzae; assay: compound was tested for antibacterial activity against Haemophilus influenzae Q1.; assay type: functional; summary of the method: as §1
[17] = test system: Staphylococcus aureus; assay: compound was tested for antibacterial activity against Staphylococcus aureus C 37.; assay type: functional
[18] = test system: Mus musculus; assay: Total […] dose against Staphylococcus aureus after sc administration (1+5 hr post infection) to mouse; conditions: in vivo
[19] = test system: Mus musculus; assay: Pharmacokinetic parameter Cmax was determined in blood level in mouse after subcutaneous administration.; assay type: ADME, organism-based; set-up: route subcutaneous; conditions: in vivo, sc
Summary of the method: (§3)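 CD1 male mice (18–22 g), nonfasted, groups of five; 50 mg/kg in 0.2 mL, dissolved in 10% ethanol then diluted 1:9 with 1% HPMC in water (po) or PBS pH 7.3 (sc). Blood sampled 5–240 min; levels by Bacillus subtilis agar bioassay (pH 7.0, 30 °C overnight) against standards in heparinized mouse blood.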

[20] = test system: Mus musculus; assay: Pharmacokinetic parameter AUC was determined in blood level in mouse after subcutaneous administration.; assay type: ADME, organism-based; conditions: in vivo, sc; summary of the method: as §3
[21] = target: T1, Isoleucine--tRNA ligase; assay: compound was tested for inhibitory activity of isoleucyl-tRNA synthetase (IRS).; assay type: functional
[22] = Pharmacokinetic parameter Tmax was determined in blood level in mouse after oral administration.; assay type: ADME, organism-based; summary of the method: as §3
[23] = test system: Mus musculus; assay: Total […] dose against Staphylococcus aureus after […] administration (1+5 hr post infection) to mouse; assay type: organism-based; conditions: in vivo, po
Summary of the method: (§4)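 CD1 male mice, groups of five, infected ip with S. aureus Smith, 1.3 × 10^10 cfu (po groups) or 5 × 10^9 cfu (sc groups); dosed po or sc at 1 + 5 h postinfection, 0.2 mL/mouse. CD50 = total dose protecting 50% of mice from death, scored day 2 postinfection.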

[24] = Pharmacokinetic parameter Cmax was determined in blood level in mouse after oral administration.; assay type: ADME, organism-based; set-up: route oral; summary of the method: as §3
[25] = Pharmacokinetic parameter Tmax was determined in blood level in mouse after subcutaneous administration.; assay type: ADME, organism-based; conditions: sc; summary of the method: as §3
[26] = test system: Mus musculus; assay: Pharmacokinetic parameter AUC was determined in blood level in mouse after oral administration.; assay type: ADME, organism-based; conditions: in vivo; summary of the method: as §3
[27] = test system: Mus musculus; assay: Total […] dose against Staphylococcus aureus after po administration (1+5 hr post infection) to mouse; assay type: organism-based; conditions: in vivo; summary of the method: as §4
[28] = test system: Staphylococcus aureus; assay: Minimal inhibitory concentration against Staphylococcus aureus Smith; assay type: functional; summary of the method: as §2
[29] = test system: Mus musculus; assay: Total […] dose against Staphylococcus aureus after sc administration (1+5 hr post infection) to mouse; assay type: organism-based; conditions: in vivo; summary of the method: as §4

MIC [1] [µg/mL] | MIC [2] [µg/mL] | MIC [3] [µg/mL] | MIC [4] [µg/mL] | IC50 [5] [nM] | MIC [6] [µg/mL] | MIC [7] [µg/mL] | MIC [8] [µg/mL] | MIC [9] [µg/mL] | MIC [10] [µg/mL] | MIC [11] [µg/mL] | MIC [12] [µg/mL] | MIC [13] [µg/mL] | MIC [14] [µg/mL] | MIC [15] [µg/mL] | MIC [16] [µg/mL] | MIC [17] [µg/mL] | Structure (SMILES) | also measured
> 64 | < 0.06 | 64 (≈ 129 µM) | < 0.06 | 6.87 | > 64 | 16 (≈ 32.4 µM) | > 64 | 32 (≈ 64.7 µM) | < 0.06 | < 0.06 | < 0.06 | 32 (≈ 64.7 µM) | 32 (≈ 64.7 µM) | < 0.06 | < 0.06 | 32 (≈ 64.7 µM) | C/C(=C\c1ncc(-c2cc([N+](=O)[O-])cs2)o1)C[C@@H]1OC[C@H](C[C@@H]2O[C@H]2[C@@H](C)[C@H](C)O)[C@@H](O)[C@H]1O | –
2 (≈ 4.18 µM) | < 0.06 | > 64 | < 0.06 | – | 4 (≈ 8.36 µM) | 4 (≈ 8.36 µM) | > 64 | > 64 | < 0.06 | < 0.06 | < 0.06 | 16 (≈ 33.4 µM) | 16 (≈ 33.4 µM) | < 0.06 | < 0.06 | 4 (≈ 8.36 µM) | C/C(=C\c1ncc(-c2ccc([N+](=O)[O-])o2)o1)C[C@@H]1OC[C@H](C[C@@H]2O[C@H]2[C@@H](C)[C@H](C)O)[C@@H](O)[C@H]1O | CD50 [18]: 1.2 mg/kg; Cmax [19]: 30500 ng/mL; AUC [20]: 2407 ug m-1 min-1; IC50 [21]: 400 µg/mL (≈ 836 µM); Tmax [22]: 15 min; CD50 [23]: 3.2 mg/kg; Cmax [24]: 28700 ng/mL; Tmax [25]: 5 min; AUC [26]: 1734 ug m-1 min-1
– | – | – | – | – | – | – | – | – | – | – | – | – | – | – | – | – | CC1(C)S[C@@H]2[C@H](NC(=O)[C@H](N)c3ccc(O)cc3)C(=O)N2[C@H]1C(=O)O [AMOXICILLIN] | CD50 [27]: 0.24 mg/kg; MIC [28]: 0.25 µg/mL (≈ 0.684 µM); CD50 [29]: 0.28 mg/kg
16 (≈ 32.4 µM) | < 0.06 | 64 (≈ 129 µM) | 0.125 (≈ 0.253 µM) | 4.45 | 64 (≈ 129 µM) | 16 (≈ 32.4 µM) | > 64 | 64 (≈ 129 µM) | 0.125 (≈ 0.253 µM) | < 0.06 | < 0.06 | 32 (≈ 64.7 µM) | 32 (≈ 64.7 µM) | 0.125 (≈ 0.253 µM) | < 0.06 | 32 (≈ 64.7 µM) | C/C(=C\c1ncc(-c2csc([N+](=O)[O-])c2)o1)C[C@@H]1OC[C@H](C[C@@H]2O[C@H]2[C@@H](C)[C@H](C)O)[C@@H](O)[C@H]1O | –
